Test results taken from ChEMBL document CHEMBL3271938, “Podophyllotoxin analogs. 1. Synthesis and biological evaluation of certain trans-2-aryl-trans-6-hydroxymethyl-3-cyclohexenecarboxylic acid gamma-lactones as antimitotic agents” (1976).

How the values were obtained:
Tubulin (Bos taurus) [1] = biological target: T1, Tubulin (Bos taurus) (UniProt Q6B856+Q862L2+Q862F3); assay: Displacement of [3H]colchicine from bovine brain tubulin at 10 uM after 90 mins by liquid scintillation counting in presence of 10 uM [3H]colchicine
Tubulin (Bos taurus) [2] = biological target: T1, Tubulin (Bos taurus); assay: Displacement of [3H]colchicine from bovine brain tubulin at 40 uM after 90 mins by liquid scintillation counting in presence of 10 uM [3H]colchicine
Tubulin (Bos taurus) [3] = biological target: T1, Tubulin (Bos taurus); assay: Displacement of [3H]colchicine from bovine brain tubulin at 60 uM after 90 mins by liquid scintillation counting in presence of 10 uM [3H]colchicine
Tubulin (Bos taurus) [4] = biological target: T1, Tubulin (Bos taurus); assay: Displacement of [3H]colchicine from bovine brain tubulin at 100 uM after 90 mins by liquid scintillation counting in presence of 10 uM [3H]colchicine
[5] = Inhibition of colony formation in BDF1 mouse bone marrow cells assessed as percentage of colony forming cell at 0.5 uM after 7 days by microscopic analysis relative to control; assay type: functional; parameters: scale not given: the % may be the effect or the level left
Outline: (§1)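 Femoral marrow from female BDF1 mice (8-12 weeks) was dispersed and 1 × 10^5 cells plated in 1.0 ml of 0.3% agar. Medium was McCoy's 5A with supplements, 10^-4 M dithiothreitol, 10% fetal calf and 5% horse serum, plus L-cell CSF. Compound came from a 1 mM stock in Me2SO/EtOH saline, diluted serially 1:10. Incubated 7 days at 37°C under 12% CO2/8% O2; colonies counted microscopically as % of control.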

[6] = Inhibition of colony formation in BDF1 mouse bone marrow cells assessed as percentage of colony forming cell at 5 uM after 7 days by microscopic analysis relative to control; assay type: functional; parameters: scale not given: the % may be the effect or the level left; outline: as §1
[7] = Inhibition of colony formation in BDF1 mouse bone marrow cells assessed as percentage of colony forming cell at 50 uM after 7 days by microscopic analysis relative to control; assay type: functional; parameters: scale not given: the % may be the effect or the level left; outline: as §1
P815 [8] = assay: Inhibition of colony formation in mouse P815 cells assessed as percentage of colony forming cell at 0.5 uM after 7 days by microscopic analysis relative to control; assay type: functional; parameters: scale not given: the % may be the effect or the level left
Outline: (§2)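 P-815 mastocytoma cells, passaged in vitro, plated at 1 × 10^3 cells in 1.0 ml of 0.3% agar. Medium was McCoy's 5A with supplements, 10^-4 M dithiothreitol, 10% fetal calf and 5% horse serum. Compound came from a 1 mM stock in Me2SO/EtOH saline, diluted serially 1:10. Incubated 7 days at 37°C under 12% CO2/8% O2; colonies counted microscopically as % of control.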

P815 [9] = assay: Inhibition of colony formation in mouse P815 cells assessed as percentage of colony forming cell at 5 uM after 7 days by microscopic analysis relative to control; assay type: functional; parameters: scale not given: the % may be the effect or the level left; outline: as §2
P815 [10] = assay: Inhibition of colony formation in mouse P815 cells assessed as percentage of colony forming cell at 50 uM after 7 days by microscopic analysis relative to control; assay type: functional; parameters: scale not given: the % may be the effect or the level left; outline: as §2
Tubulin (Bos taurus) [11] = biological target: T1, Tubulin (Bos taurus); assay: Displacement of [3H]colchicine from bovine brain tubulin at 20 uM after 90 mins by liquid scintillation counting in presence of […]
Tubulin (Bos taurus) [12] = biological target: T1, Tubulin (Bos taurus); assay: Displacement of [3H]colchicine from bovine brain tubulin at 50 uM after 90 mins by liquid scintillation counting in presence of 10 uM [3H]colchicine
Tubulin (Bos taurus) [13] = biological target: T1, Tubulin (Bos taurus); assay: Displacement of [3H]colchicine from bovine brain tubulin at 200 uM after 90 mins by liquid scintillation counting in presence of 10 uM [3H]colchicine
[14] = Inhibition of colony formation in BDF1 mouse bone marrow cells assessed as percentage of colony forming cell at 5 nM after 7 days by microscopic analysis relative to control; assay type: functional; parameters: scale not given: the % may be the effect or the level left; outline: as §1
[15] = Inhibition of colony formation in BDF1 mouse bone marrow cells assessed as percentage of colony forming cell at 50 nM after 7 days by microscopic analysis relative to control; assay type: functional; parameters: scale not given: the % may be the effect or the level left; outline: as §1
P815 [16] = assay: Inhibition of colony formation in mouse P815 cells assessed as percentage of colony forming cell at 5 nM after 7 days by microscopic analysis relative to control; assay type: functional; parameters: scale not given: the % may be the effect or the level left; outline: as §2
P815 [17] = assay: Inhibition of colony formation in mouse P815 cells assessed as percentage of colony forming cell at 50 nM after 7 days by microscopic analysis relative to control; assay type: functional; parameters: scale not given: the % may be the effect or the level left; outline: as §2

SMILES	Activity (Tubulin (Bos taurus) [1])	Activity (Tubulin (Bos taurus) [2])	Activity (Tubulin (Bos taurus) [3])	Activity (Tubulin (Bos taurus) [4])	Activity [5]	Activity [6]	Activity [7]	Activity (P815 [8])	Activity (P815 [9])	Activity (P815 [10])	Activity (Tubulin (Bos taurus) [11])	Activity (Tubulin (Bos taurus) [12])	Activity (Tubulin (Bos taurus) [13])	Activity [14]	Activity [15]	Activity (P815 [16])	Activity (P815 [17])
O=C1OC[C@H]2CC=CC[C@@H]12	15800 cpm	16800 cpm	15900 cpm	14100 cpm	106%	103%	114%	93%	69%	111%	–	–	–	–	–	–	–
COc1cc([C@H]2C=CC[C@@H]3C(=O)OC[C@H]32)cc(OC)c1OC	–	–	–	11500 cpm	90%	74%	135%	89%	95%	109%	9070 cpm	11900 cpm	8690 cpm	–	–	–	–
O=C1OC[C@H]2CC=C[C@H](c3ccccc3)[C@@H]12 (relative stereo)	1320 cpm	12300 cpm	13900 cpm	13600 cpm	–	–	–	–	–	–	–	–	–	–	–	–	–
O=C1OC[C@H]2CC=C[C@H](c3ccccc3)[C@H]12	12200 cpm	15600 cpm	18500 cpm	15500 cpm	96%	95%	107%	74%	75%	93%	–	–	–	–	–	–	–
O=C1OC[C@@H]2[C@@H]1CC=C[C@@H]2c1ccc2c(c1)OCO2	17400 cpm	16700 cpm	15600 cpm	16700 cpm	104%	135%	166%	100%	61%	169%	–	–	–	–	–	–	–
O=C1OC[C@H]2[C@@H]1CC=C[C@@H]2c1ccc2c(c1)OCO2	19000 cpm	16700 cpm	17000 cpm	17000 cpm	103%	105%	121%	71%	98%	106%	–	–	–	–	–	–	–
O=C1OC[C@H]2CC=C[C@H](c3ccc4c(c3)OCO4)[C@@H]12	17600 cpm	17600 cpm	17300 cpm	12400 cpm	97%	105%	115%	89%	112%	138%	–	–	–	–	–	–	–
O=C1OC[C@H]2CC=CC[C@H]12	15500 cpm	14900 cpm	15200 cpm	14700 cpm	102%	91%	106%	102%	95%	112%	–	–	–	–	–	–	–
O=C1OC[C@H]2CC=C[C@H](c3ccc4c(c3)OCO4)[C@H]12	16000 cpm	20100 cpm	18200 cpm	19600 cpm	87%	143%	170%	101%	86%	143%	–	–	–	–	–	–	–
COc1cc([C@H]2C=CC[C@@H]3C(=O)OC[C@@H]32)cc(OC)c1OC (relative stereo)	18500 cpm	11600 cpm	18400 cpm	18200 cpm	75%	73%	55%	81%	89%	178%	–	–	–	–	–	–	–
COc1cc([C@H]2C=CC[C@@H]3COC(=O)[C@H]32)cc(OC)c1OC (relative stereo)	17000 cpm	15500 cpm	14600 cpm	15200 cpm	35%	105%	75%	84%	42%	9%	–	–	–	–	–	–	–
O=C1OC[C@H]2[C@@H]1CC=C[C@@H]2c1ccccc1 (relative stereo)	15800 cpm	14800 cpm	5380 cpm	13100 cpm	–	–	–	–	–	–	–	–	–	–	–	–	–
COc1cc([C@@H]2c3cc4c(cc3[C@H](O)[C@H]3COC(=O)[C@H]23)OCO4)cc(OC)c1OC [PODOFILOX]	–	–	–	–	0%	–	–	0%	–	–	–	–	–	95%	1%	91%	0%
